Bioassay records as filed in PubChem BioAssay.
Only some compounds are listed: those with a hit (about 2.3% of all), similar ones and a draw of the others.
TRPC6 inhibitor – mouse TRPC6 channel inhibition. HEK293-TRPC6, membrane potential dye, ACh-evoked depolarization; stronger effect = lower value. B-score at 10 µM. actives 1.1% (n = 310,000). AID 2553;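 active means B-score under library mean minus 3 SD, initial fluorescence not abnormally high, positive integrated signal ratio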;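 further: B-score derived from integrated fluorescence ratio over the kinetic read; more negative B-score means stronger inhibition of depolarization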
Target sequence (Q61143 whole entry, looked up): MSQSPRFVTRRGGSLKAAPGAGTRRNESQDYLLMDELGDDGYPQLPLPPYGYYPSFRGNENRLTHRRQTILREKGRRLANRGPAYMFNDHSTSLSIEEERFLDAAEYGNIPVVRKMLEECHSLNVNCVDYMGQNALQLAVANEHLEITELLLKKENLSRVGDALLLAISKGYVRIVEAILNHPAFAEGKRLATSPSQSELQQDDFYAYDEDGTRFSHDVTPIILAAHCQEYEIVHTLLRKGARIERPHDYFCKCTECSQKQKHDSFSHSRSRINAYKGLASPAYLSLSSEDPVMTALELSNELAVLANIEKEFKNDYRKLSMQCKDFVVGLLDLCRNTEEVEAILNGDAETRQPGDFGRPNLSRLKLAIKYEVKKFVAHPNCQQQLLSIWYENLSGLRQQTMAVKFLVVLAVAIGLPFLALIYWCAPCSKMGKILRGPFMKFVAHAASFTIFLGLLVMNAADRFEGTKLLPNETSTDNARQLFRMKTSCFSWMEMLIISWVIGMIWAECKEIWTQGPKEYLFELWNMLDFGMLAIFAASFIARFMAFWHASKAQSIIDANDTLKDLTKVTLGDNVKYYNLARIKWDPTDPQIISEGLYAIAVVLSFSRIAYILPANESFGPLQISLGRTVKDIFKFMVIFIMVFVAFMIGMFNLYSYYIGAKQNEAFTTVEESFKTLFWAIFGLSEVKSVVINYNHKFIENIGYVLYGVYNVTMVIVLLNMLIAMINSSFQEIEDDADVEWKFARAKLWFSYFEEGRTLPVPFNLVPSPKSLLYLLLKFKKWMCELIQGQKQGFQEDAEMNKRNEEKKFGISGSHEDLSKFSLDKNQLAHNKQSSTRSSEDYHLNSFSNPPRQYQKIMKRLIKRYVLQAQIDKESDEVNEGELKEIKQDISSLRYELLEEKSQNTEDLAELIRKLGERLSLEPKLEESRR
TRPC6 activator – mouse TRPC6 channel activation | Q61143 | HEK293-TRPC6 membrane potential dye fluorescence; stronger effect = higher value | B-score at 10 µM | actives 0.13% (n = 310,000) | AID 2550;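 active means B-score of the integrated fluorescence ratio above library mean plus 3 SD, and starting fluorescence ratio within library mean plus 5 SD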;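 further: higher score means more depolarization so channel activation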
TRPC4 agonist – opens the mouse TRPC4 cation channel; HEK293 TRPC4beta/mu-opioid, Fluo4 calcium fluorescence; stronger effect = higher value; Q9QUQ5; B-score at 10 µM; actives 0.49% (n = 310,000);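 active means B-score above 5 SD of library B-scores, and initial fluorescence ratio not above library mean plus 5 SD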;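 further: positive B-score marks a calcium rise read as TRPC4 activation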
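Incubation: 45 min room-temperature Fluo4 loading, 110 s read / System: HEK293 cells stably co-expressing mouse TRPC4beta and mu-opioid receptor / Signal: Fluo4 fluorescence, kinetic / Control set: buffer (low) and maximal DAMGO (high) / Measure: integrated baseline-normalised fluorescence ratio, converted to per-well B score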
TRPC4 inh – TRPC4 (mouse) channel inhibition. AID 2247. B-score at 10 µM. Q9QUQ5. HEK293 TRPC4beta/mu-opioid, DAMGO-evoked Fluo4 calcium flux; stronger effect = lower value. actives 0.39% (n = 300,000);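 active means B-score over 3 SD under the library average, no early fluorescence shift, positive overall ratio signal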
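Material: HEK293 cells with stable TRPC4beta plus mu-opioid receptor expression / Probe or stimulus: DAMGO in two steps, submaximal then maximal / Compound: single concentration per test compound / Technique: kinetic Fluo4 fluorescence imaging of calcium influx / Read-out: per-well B score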
TRPC4 PAM – allosteric potentiators of mouse TRPC4 channel; Q9QUQ5; HEK293 TRPC4beta/mu-opioid, DAMGO EC20, Fluo-4 Ca2+ flux; stronger effect = higher value; B-score at 10 µM; actives 0.42% (n = 310,000);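 active means B-score of calcium response area above 5 SD of library B-scores, with initial fluorescence ratio within 5 SD of library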
A number is an active result; n = inactive.

SMILES	TRPC6 inhibitor	TRPC6 activator	TRPC4 agonist	TRPC4 inh	TRPC4 PAM
CCCN(CCC)CCCNC(=O)C1CCN(S(=O)(=O)c2cccc3nsnc23)CC1	n	n	134	n	n
C#CCNC(=O)C1=C[C@H](C2CCCCC2)C[C@H](OCc2ccc(CO)cc2)O1	n	n	57	n	n
O=C(NCc1ncc(C(F)(F)F)cc1Cl)Nc1ccccc1	n	n	n	n	n
C=CCn1cccc(C(=O)Nc2ccc(F)cc2)c1=O	n	n	n	n	n
COc1cccc(/C=C2\SC(=S)N(NS(=O)(=O)c3ccc(C)cc3)C2=O)c1OC	n	n	n	-6	n
O=C(C[n+]1cc(-c2ccccc2)n2c1CCC2)N1c2ccccc2Sc2ccccc21	-5.5	n	n	n	n
COc1cccc(C(=O)NCCCNC(=O)c2cccc(OC)c2)c1	n	n	n	n	n
O=C(Nc1ccc(Cl)cc1)NN1CC(=O)N(c2cccc(C(F)(F)F)c2)CC1=O	n	n	n	n	n
COC(=O)CCCNC(=O)c1ccc(OC2CCN(CCc3ccccc3)CC2)cc1	n	n	79	n	n
CC(C)=CC(=O)Nc1nc2ccc([N+](=O)[O-])cc2s1	n	n	n	n	n
CCO/N=C(\C)c1c(O)c2ccccc2n(C)c1=O	n	n	n	n	n
CN1CCCC(OC(=O)c2cccc(Cl)c2)C1 (centres undefined)	n	n	45	n	12
CN(Cc1ccccc1NCC(=O)Nc1ccccc1C#N)C1CCCCC1	n	n	n	-6	n
CN(C(=O)c1ccc(OC2CCN(CCc3ccccc3)CC2)cc1)C1CCOCC1	n	n	n	n	n
Cc1cc([N+](=O)[O-])ccc1NCc1ccccc1	n	n	n	-7	n
COc1ccc(OC)c(/C=C2\SC(N3CCCCC3)=NC2=O)c1	n	n	n	n	n
CCOC(=O)N1CCN(C(=O)CN(C)S(=O)(=O)c2ccc(Cl)cc2)CC1	n	n	n	n	n
CCc1ccc(NC(=O)CN2CCCN(S(=O)(=O)c3ccc(F)cc3)CC2)cc1	n	n	n	n	n
CC(C)Cn1c(CN2CCN(C)C(CCO)C2)nc2ccccc21 (centres undefined)	n	n	n	n	19
CCCCCCCC[n+]1cccc2c3ccccc3ccc21	n	n	n	-6	n
Cc1ccnc(NC(=O)CNC(=O)c2ccccc2Br)c1	n	n	n	n	n
Cc1ccc(C)c(NC(=O)CCN2CCN(c3ccccc3F)CC2)c1	n	n	n	n	n
Cc1ccc2nc(N(CCCN(C)C)C(=O)c3ccc(Br)s3)sc2c1	n	n	n	n	n
COc1cc(NC(=O)Nc2ccc(Cl)c(Cl)c2)c(C(=O)O)cc1OC	n	n	n	n	n
CCCn1c(NCc2ccc(C)o2)nc2ccccc21	n	n	n	-6	n
SMILES	TRPC6 inhibitor	TRPC6 activator	TRPC4 agonist	TRPC4 inh	TRPC4 PAM
Cn1cnc2c(oc3ccccc32)c1=O	n	n	n	n	n
CCCCn1c(NC(=O)C2CCCCC2)nc2ccccc21	n	n	n	n	13
CC1CN(C(=O)c2ccc(-c3ccccc3Cl)o2)CC(C)O1 (centres undefined)	n	n	n	n	n
CCCCCCCc1c(O)nc(SCCN(C)C)[nH]c1=O	n	n	81	n	10
CSc1nsc(NC(=O)Cc2ccccc2)n1	n	n	n	-6	n
Cc1n[nH]c(C)c1Cc1c(F)cccc1Cl	n	n	n	-6	n
COc1ccc2nc(C)cc(N3CC(C)OC(C)C3)c2c1 (centres undefined)	n	n	n	n	n
Cn1c(=O)n(C)c2cc([N+](=O)[O-])c(N3CCN(S(=O)(=O)c4ccc5ccccc5c4)CC3)cc21	n	n	n	n	n
O=C(NNC(=S)NC(=O)C12CC3CC(CC(C3)C1)C2)c1ccncc1	n	n	169	n	n
O=C(NCCc1cnc[nH]1)c1ccc(-c2ccccc2)cc1	n	n	106	n	n
CC(=O)n1cc([C@@H]2C=C(C(=O)NCc3ccccc3)O[C@H](OCc3ccc(CO)cc3)C2)c2ccccc21	n	n	n	n	15
CCCCCCCCn1ccc(=N)cc1	n	n	n	n	n
